From ChEMBL document CHEMBL1156901, “Novel matrix metalloproteinase inhibitors derived from quinoxalinone scaffold (Part I)” (Bioorg Med Chem, 2010)
Calls of active or inactive are those of the source. No cut-off for these calls is given here.

Tests used:
[1] = target: 72 kDa type IV collagenase (Homo sapiens, UniProt P08253); assay: Inhibition of MMP2
In short: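 Gelatinase A (MMP-2) with succinylated gelatin substrate and inhibitor in 50 mM sodium borate, pH 8.5, incubated 30 min at 37 °C. 0.03% trinitrobenzenesulfonic acid then added for a further 20 min. Absorbance read at 450 nm.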

SK-OV-3 = assay: Antiproliferative activity against human SKOV3 cells after 48 hrs by MTT assay; type: functional, cell-based; details: SK-OV-3, 48 h
In short: (§1)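 RPMI1640 with 10% FBS, 37 °C, 5% CO2. Cells seeded at 10,000 per well and grown 4 h in complete medium. Compound added at 1600, 800, 400, 200 or 100 µg/ml for 48 h. 0.5% MTT then added for 4 h, formazan dissolved in DMSO over 15 min, OD read at 570 nm. IC50 taken as concentration giving 50% growth inhibition.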

[2] = target: Aminopeptidase N (Sus scrofa) (UniProt P15145); assay: Inhibition of APN assessed as substrate hydrolysis by UV/vis spectrophotometer
HL-60 = assay: Antiproliferative activity against human HL60 cells after 48 hrs by MTT assay; type: functional, cell-based; in short: as §1
K562 = assay: Antiproliferative activity against human K562 cells after 48 hrs by MTT assay; type: functional, cell-based; in short: as §1

Sequence of 72 kDa type IV collagenase (P08253 whole entry): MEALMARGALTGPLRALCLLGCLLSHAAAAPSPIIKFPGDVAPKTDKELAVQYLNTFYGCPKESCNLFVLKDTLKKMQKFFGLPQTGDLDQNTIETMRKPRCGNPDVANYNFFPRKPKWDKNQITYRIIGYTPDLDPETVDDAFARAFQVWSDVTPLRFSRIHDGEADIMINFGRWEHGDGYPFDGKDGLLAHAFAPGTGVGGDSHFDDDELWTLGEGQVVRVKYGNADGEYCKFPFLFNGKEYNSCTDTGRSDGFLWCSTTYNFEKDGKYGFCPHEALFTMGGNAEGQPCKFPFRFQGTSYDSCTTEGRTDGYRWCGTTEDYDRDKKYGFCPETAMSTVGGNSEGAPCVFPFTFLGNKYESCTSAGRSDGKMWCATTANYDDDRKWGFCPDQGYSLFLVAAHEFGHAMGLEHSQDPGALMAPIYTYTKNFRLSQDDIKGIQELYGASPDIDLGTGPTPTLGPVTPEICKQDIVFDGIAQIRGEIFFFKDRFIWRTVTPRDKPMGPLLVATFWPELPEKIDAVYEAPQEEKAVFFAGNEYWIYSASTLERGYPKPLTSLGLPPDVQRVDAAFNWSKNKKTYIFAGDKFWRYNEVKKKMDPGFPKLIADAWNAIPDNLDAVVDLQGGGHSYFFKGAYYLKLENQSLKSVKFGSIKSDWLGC
Sequence of Aminopeptidase N (Sus scrofa) (P15145 whole entry, looked up): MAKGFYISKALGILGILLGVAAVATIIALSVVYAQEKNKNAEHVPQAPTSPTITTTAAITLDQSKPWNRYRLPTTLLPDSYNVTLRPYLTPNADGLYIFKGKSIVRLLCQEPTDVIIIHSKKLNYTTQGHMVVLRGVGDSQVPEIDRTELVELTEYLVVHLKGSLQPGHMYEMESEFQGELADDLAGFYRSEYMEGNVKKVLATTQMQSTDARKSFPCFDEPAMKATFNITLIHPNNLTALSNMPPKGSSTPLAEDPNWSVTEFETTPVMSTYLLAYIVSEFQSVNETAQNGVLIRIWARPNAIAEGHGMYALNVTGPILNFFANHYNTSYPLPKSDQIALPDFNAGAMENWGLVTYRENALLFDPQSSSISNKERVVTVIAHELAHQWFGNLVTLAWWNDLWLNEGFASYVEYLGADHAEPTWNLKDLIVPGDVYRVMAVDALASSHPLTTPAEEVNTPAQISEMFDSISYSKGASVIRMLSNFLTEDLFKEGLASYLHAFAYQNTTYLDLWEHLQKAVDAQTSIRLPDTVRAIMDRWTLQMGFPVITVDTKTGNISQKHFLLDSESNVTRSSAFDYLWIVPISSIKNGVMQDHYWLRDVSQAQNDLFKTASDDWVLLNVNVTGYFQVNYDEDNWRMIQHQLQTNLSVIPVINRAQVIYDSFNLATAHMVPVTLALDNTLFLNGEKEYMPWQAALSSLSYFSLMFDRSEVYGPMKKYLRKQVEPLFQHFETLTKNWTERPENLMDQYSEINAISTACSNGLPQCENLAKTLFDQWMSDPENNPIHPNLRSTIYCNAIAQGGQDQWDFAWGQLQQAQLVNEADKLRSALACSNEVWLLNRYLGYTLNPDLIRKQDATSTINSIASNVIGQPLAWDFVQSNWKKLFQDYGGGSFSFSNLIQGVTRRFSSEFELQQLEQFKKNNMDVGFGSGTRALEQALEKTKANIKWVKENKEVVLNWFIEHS

IC50 [1] [µM] | IC50 (SK-OV-3) [µM] | IC50 [2] | Compound | Activity (HL-60) | Activity (K562)
5.6 | 210 | Not Active | COc1ccc(/C=C/C(=O)N2C[C@@H](NC(=O)c3cccnc3)C[C@H]2C(=O)NO)cc1OC |  | 
105 |  | Not Active | CCN(CC)C(=O)[C@H](Cc1ccccc1)NC(=O)Cn1c(=O)c(C)nc2ccccc21 |  | 
1750 |  | Not Active | COC(=O)C(CC(C)C)NC(=O)[C@@H](Cc1ccccc1)NC(=O)Cn1c(=O)c(C)nc2ccccc21 (stereo not given in full) |  | 
9430 |  | Not Active | Cc1nc2ccccc2n(CC(=O)N[C@@H](Cc2ccccc2)C(=O)NC(C)C)c1=O |  | 
2000 |  | Not Active | Cc1nc2ccccc2n(CC(=O)N[C@@H](Cc2ccccc2)C(=O)Nc2ccc(Br)cc2)c1=O |  | 
6460 |  | Not Active | Cc1cccc(NC(=O)[C@H](Cc2ccccc2)NC(=O)Cn2c(=O)c(C)nc3ccccc32)c1 |  | 
10.5 | 1980 | Not Active | Cc1ccc(NC(=O)[C@H](Cc2ccccc2)NC(=O)Cn2c(=O)c(C)nc3ccccc32)cc1 | inactive | inactive
124 |  | Not Active | Cc1nc2ccccc2n(CC(=O)N[C@@H](Cc2ccccc2)C(=O)Nc2ccc(F)cc2)c1=O |  | 
1360 |  | Not Active | Cc1nc2ccccc2n(CC(=O)N[C@@H](Cc2ccccc2)C(=O)Nc2ccc(F)c(Cl)c2)c1=O |  | 
624 |  | Not Active | Cc1nc2ccccc2n(CC(=O)N[C@@H](Cc2ccccc2)C(=O)Nc2ccc(Cl)cc2)c1=O |  | 
11500 |  | Not Active | COC(=O)CCCCCNC(=O)[C@H](Cc1ccccc1)NC(=O)Cn1c(=O)c(C)nc2ccccc21 |  | 
2760 |  | Not Active | COC(=O)CCCNC(=O)[C@H](Cc1ccccc1)NC(=O)Cn1c(=O)c(C)nc2ccccc21 |  | 
30 |  | Not Active | Cc1nc2ccccc2n(CC(=O)N[C@@H](Cc2ccccc2)C(=O)Nc2cccnc2)c1=O |  | 
37.3 |  | Not Active | Cc1ccccc1NC(=O)[C@H](Cc1ccccc1)NC(=O)Cn1c(=O)c(C)nc2ccccc21 |  | 
26.2 | 3020 | Not Active | Cc1nc2ccccc2n(CC(=O)N[C@@H](Cc2ccccc2)C(=O)Nc2ccc(Cl)c(Cl)c2)c1=O | inactive | inactive
56.6 |  | Not Active | CCCNC(=O)[C@H](Cc1ccccc1)NC(=O)Cn1c(=O)c(C)nc2ccccc21 |  | 
106 |  | Not Active | CCCCNC(=O)[C@H](Cc1ccccc1)NC(=O)Cn1c(=O)c(C)nc2ccccc21 |  | 
24.2 |  | Not Active | Cc1nc2ccccc2n(CC(=O)N[C@@H](Cc2ccccc2)C(=O)Nc2ccc(F)c(F)c2)c1=O |  | 
58.1 |  | Not Active | Cc1nc2ccccc2n(CC(=O)N[C@@H](Cc2ccccc2)C(=O)Nc2ccccc2)c1=O |  | 
